Compound activity deposited in PubChem by several laboratories.
NR1D1 modulator – modulates human Rev-erb alpha binding to DNA; P20393; 0.79% of 370,000 active; AID 1259318; Rev-erbα–FITC-DNA binding, fluorescence polarization, 90 min; activity, % at 10 µM;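 active means activity above about 14%, limit read from the data; passing the limit was not always enough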;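 further: 0% = DMSO wells with 35 nM protein and 100% = DMSO wells with 750 nM protein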
NR2E3 ag-1 – activates human photoreceptor nuclear receptor NR2E3; GST-NR2E3/biotin-RetCOR TR-FRET, 1536-well; inhibition of corepressor binding, % at 4.78 µM; 0.12% of 320,000 active; AID 2300;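 active means percent inhibition above the cutoff of mean plus 3 SD of all tested compounds, set per screening campaign, cut at about 20% in these data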;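 further: 0% = DMSO wells and 100% = biotin wells as full block of FRET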
Target sequence (Q9Y5X4 whole entry, looked up): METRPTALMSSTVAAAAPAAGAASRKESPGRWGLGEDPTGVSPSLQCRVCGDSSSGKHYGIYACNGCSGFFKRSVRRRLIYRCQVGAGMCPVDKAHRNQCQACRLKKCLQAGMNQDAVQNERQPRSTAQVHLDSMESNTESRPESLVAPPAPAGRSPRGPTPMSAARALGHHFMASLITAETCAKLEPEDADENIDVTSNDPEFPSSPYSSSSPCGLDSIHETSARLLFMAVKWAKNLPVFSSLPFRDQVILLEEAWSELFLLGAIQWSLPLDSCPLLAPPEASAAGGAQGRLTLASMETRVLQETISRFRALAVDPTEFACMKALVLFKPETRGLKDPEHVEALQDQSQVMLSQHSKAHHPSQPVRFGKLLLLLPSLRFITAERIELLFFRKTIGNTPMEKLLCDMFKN
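System: GST-NR2E3 and biotin-RetCOR proteins; probe or stimulus: 7 nM biotin-RetCOR; doses: compound at 4.8 µM, single dose; schedule: Compound–protein incubation for 5 h at 4 °C; detection: time-resolved FRET; read-out: percent inhibition; controls: biotin wells as high control, 0.6% DMSO wells as low control; format: 1536-well plates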
VLA-4 inh – inhibition in a human VLA-4 binding assay. inhibition, % (about 7 µM as worked out from the volumes in the protocol). 0.2% of 330,000 active. AID 2557. P13612. VLA-4 expressing cells, ligand binding flow cytometry; in the data active means inhibition above about 50%
PG9 Ab binder – binds the HIV-1 gp120 antibody PG9 | TR-FRET gp120-PG9 antibody binding | 0.43% of 360,000 active | inhibition, % at 6.7 µM; in the data active means inhibition above about 8.5%
NR2E3 ag-2 – human photoreceptor-specific nuclear receptor agonism | Q9Y5X4 | CHO-S Gal4-NCOR/VP16-NR2E3 two-hybrid, luciferase | inhibition of corepressor binding, % at 3.98 µM | 0.35% of 360,000 active | AID 602229;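 active means inhibition above the mean of all tested compounds plus 3 SD, cut at about 70% in these data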;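 further: 0% = DMSO with NR2E3 transfected cells and 100% = cells lacking NR2E3 construct; higher means lower luciferase signal from less NR2E3 corepressor binding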
Rev-erbA confirm – Rev-erb alpha (human) modulation, hit confirmation. shares compounds with NR1D1 modulator. Rev-erb alpha FITC-DNA binding, fluorescence polarization, 90 min. activation, % at 25 µM. 61% of 3,000 active. AID 1259319;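 active means activation at or above a set limit, or at least 3 SD above the negative control mean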;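 further: 0% = 35 nM protein with DMSO and 100% = 750 nM protein high control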
RORg counter – affects RORgamma DNA binding in a Rev-erb alpha counter-screen | 8% of 910 active | AID 1259320 | shares compounds with NR1D1 modulator | purified RORgamma protein-FITC-DNA binding, fluorescence polarization | IC50, µM;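 active means Compounds whose fitted half-maximal concentration for disrupting protein-DNA binding is below 10 micromolar; the record names Rev-erb in its text, so the target is in doubt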
An asterisk follows results filed as active; i = inactive; x = no result given. The list is not random: actives were taken first. Their share in the collection is about 1.6%.

SMILES | NR1D1 modulator | NR2E3 ag-1 | VLA-4 inh | PG9 Ab binder | NR2E3 ag-2 | Rev-erbA confirm | others
Cc1c(C(=O)Nc2cccc(S(=O)(=O)N3CCOCC3)c2)oc2ccc(Br)cc12 | 16* | x | -17 | 1 | -9 | -2
CC1(C)Cc2c(c(N3CCOCC3)nc3sc4c(NCCN5CCOCC5)nnnc4c23)CS1 | 4 | 2 | -6 | -1 | -1 | x
CCN(C[C@H]1N[C@@](CC)(C(=O)OC)[C@H]2C(=O)N(Cc3ccccc3)C(=O)[C@@H]12)C(=O)c1ccc(F)cc1 | 6 | x | 38 | 1 | -13 | x
Cc1ccc(-c2nnn3c2nc(NCCc2ccc(S(N)(=O)=O)cc2)c2ccccc23)cc1 | 48* | 2 | 10 | 4 | -11 | 30*
COc1ccc(NS(=O)(=O)c2ccc(N3CCCC3=O)cc2)cn1 | -2 | 2 | 4 | -1 | -10 | x
C#CCNC(=O)C[C@H]1C[C@@]2(C(=O)OC)C(=C[C@H](COCc3ccccc3)O[C@@H]2C)N(Cc2ccc(Cl)cc2Cl)C1=O | 6 | x | x | x | x | x
COc1cccc(N2CCN(c3ccc4nnc(CCC(=O)Nc5cccc(C(C)=O)c5)n4n3)CC2)c1 | 27* | 0 | 5 | -2 | -22 | 8
CCc1nc2c(OCCOc3ccccc3)cccn2c1N(C)C(=O)C1CC1 | x | x | x | x | 0 | x
O=C(CSc1nc(C2CC2)nc2sc3c(c12)CCCC3)NCc1ccco1 | 27* | 1 | 6 | 0 | -38 | 11
COC(=O)[C@H](CC(C)C)NC(=O)Cn1cnc2c(SC)nc(N)nc21 | -3 | x | 22 | 1 | -6 | x
CCCCC(C(=O)NC1CCCC1)N(Cc1ccccc1)C(=O)c1snc(C(N)=O)c1N (stereo not drawn) | 22* | 5 | 0 | -1 | -9 | -1
Clc1ccc(-c2nn3c(-c4ccccc4)nnc3s2)cc1 | 24* | 2 | 3 | 3 | -15 | 15
CC(C)(C)n1ncc2c(=O)n(CC(=O)N3CCCC3)cnc21 | 1 | 0 | 7 | 0 | -5 | x
c1ccc(CCSc2nnc(-c3cccnc3)n2Cc2ccccc2)cc1 | -4 | x | x | x | x | x
CC(NS(=O)(=O)c1cccc(Cl)c1)C(=O)Nc1ccc(-c2nc3ccccc3s2)cc1 (stereo not drawn) | 30* | 1 | -8 | 0 | -122 | 10
Cc1cc(C)nc(NC(=S)Nc2cccc(Cl)c2Cl)c1 | 63* | 7 | 0 | 2 | 14 | 5
CCNC(=S)N1CCN(c2ccccn2)CC1 | -5 | -2 | 2 | -2 | -14 | x
Cc1ccc(CN2CC(N3CCN(CCO)CC3)CS2(=O)=O)cc1 (stereo not drawn) | 3 | x | x | -1 | -2 | x
C=CCN1C(C(=O)OC)CN(Cc2cn(Cc3ccc(Cl)cc3)nn2)CCS1(=O)=O (stereo not drawn) | 4 | x | x | x | x | x
N#C/C(=C\c1ccc(N2CCOCC2)o1)C(=O)NCC1CCCO1 (stereo not drawn) | 21* | -5 | -6 | -17 | -23 | 13
COc1ccc(N2CCN(C(=O)c3ccc(NS(=O)(=O)c4ccc(F)c(F)c4)cc3)CC2)cc1 | -2 | 4 | 0 | 2 | 20 | x
COc1ccc(-c2noc(-c3ccc4c(c3)OCO4)n2)cc1 | 35* | 0 | -4 | 0 | -64 | 13
Cc1ccccc1-c1nc2sc(C)c(C)c2c(=O)o1 | 18* | 1 | -11 | 2 | -5 | 0
COc1ccc(-c2nnc(-c3cc4ccccc4oc3=O)o2)cc1 | 24* | -2 | -4 | 0 | 1 | 24*
COC(=O)c1c(N)[nH]c(C(=O)c2ccccc2)c1-c1ccc(Cl)cc1 | -6 | x | x | 0 | -40 | x
SMILES | NR1D1 modulator | NR2E3 ag-1 | VLA-4 inh | PG9 Ab binder | NR2E3 ag-2 | Rev-erbA confirm | others
COc1ccc(C)c2sc(=NC(=O)c3ccc(C(C)=O)cc3)n(C)c12 | 5 | -1 | 16 | 1 | -86 | x
CC(=O)c1cc(NC(=O)c2ccc(Cl)cc2)c(=O)oc1/C=C/N(C)C | 26* | -3 | 19 | -10 | -6 | 29*
COc1ccc(-c2ccc(-c3noc(-c4ccccc4OC)n3)c(OC)n2)cc1 | 37* | 8 | -8 | 0 | -22 | 15
O=C(c1ccccc1)c1nn(-c2ccc(Cl)cc2)cc1C(=O)c1cc2ccccc2oc1=O | 34* | 4 | 1 | -1 | -13 | -8
CCC(C)C1NC(=O)C(CCN)NC(=O)C(NC(=O)C(CCN)NC(=O)C(NC(=O)C(CCN)NC(=O)CCCCC(C)C)C(C)O)CCNC(=O)C(C(C)O)NC(=O)C(CCN)NC(=O)C(CCN)NC(=O)C(C(C)CC)NC1=O (stereo not drawn) | 1 | x | x | x | x | x
Cc1cc(NC(=O)CSc2nc3cc(C)c(C)cc3cc2C)no1 | 85* | 0 | 9 | -2 | -4 | 48* | RORg counter=>40
Cc1ccccc1Cn1cc(CN2[C@@H](CC(C)C)COc3cccc(F)c3S2(=O)=O)nn1 | 0 | x | x | x | x | x
CCOC(=O)c1cc2sc(C)cc2n1CC(=O)N(CC)CC | -2 | 0 | 5 | 1 | -3 | x
O=C(CC(CC(=O)c1ccc(Br)cc1)c1cccnc1)c1ccc(Br)cc1 | 2 | -1 | 3 | 1 | 3 | x
CCOC(=O)Cn1c(-c2nonc2NC(=O)c2ccccc2F)nc2ccccc21 | 27* | -1 | -18 | 0 | 19 | 15
O=C(Cn1nnc(-c2ccccc2F)n1)Nc1ccc(F)cc1F | -1 | x | x | x | x | x
Cc1ccc(S(=O)(=O)N2CCN(C(=O)CNC(=O)c3sc4ccccc4c3Cl)CC2)cc1 | 23* | 2 | 11 | 0 | -3 | 5
NC(=O)C1(N2CCCCC2)CCN(C(=S)Nc2ccc(F)c(Cl)c2)CC1 | 13* | 0 | 18 | -2 | -4 | -6
CCOC(=O)CSc1nc(N)c(C#N)c(-c2cccs2)c1C#N | 16* | 3 | 5 | 0 | 21 | 21*
CC[C@@H](CCCCCC#N)CCC(=O)N(c1ccccc1)c1ccccc1 | -2 | x | x | x | x | x
Cc1cccc(Cl)c1NC(=O)N(C)c1ccccc1 | 16* | x | x | 3 | x | 1
NS(=O)(=O)c1ccc(CCNc2nc3c(-c4cccc(F)c4)nnn3c3ccccc23)cc1 | 82* | 2 | x | -1 | 3 | 83* | RORg counter=>40
CCOc1ccc(NC(=O)c2cc3c(=O)n(C)c4ccccc4c3n2C)cc1 | 41* | 1 | -14 | -1 | -14 | 21*
O=c1c2ccccc2ncn1CCOc1ccccc1[N+](=O)[O-] | 3 | -2 | -1 | 1 | -47 | x
